# Results as given in ChEMBL document CHEMBL1144800, “Synthesis and antimicrobial properties of monensin A esters” (2008).
# The source made the active and inactive calls. The calls are words filed in the database; no cut-off is given here.
# Columns and labels:
# Candida albicans [1] = assay: Antifungal activity against Candida albicans ATCC 10231 at 25 ug/disc after 24 hrs by disc diffusion assay; type: functional; settings: ATCC 10231, 24 h, read-out: IZ
# Outline: (§1)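 Disc diffusion per CLSI on RPMI agar with 2% glucose. Sterile 9 mm filter-paper discs were loaded at 25 µg per disc, dried, and placed on the agar surface. Plates were incubated at 35 °C, and the diameter of the growth-inhibition zone was read.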
# Candida parapsilosis [2] = assay: Antifungal activity against Candida parapsilosis ATCC 22019 after 24 hrs by serial agar dilution method; type: functional; settings: Lodderomyces parapsilosis, ATCC 22019, 24 h
# Outline: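 Twofold serial agar dilution per CLSI on RPMI agar with 2% glucose. Agents were dissolved in DMSO and tested at 3.125–400 µg/ml in the solid medium, with a DMSO control. Final inoculum was 10^4 CFU/mL.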
# Candida albicans [3] = assay: Antifungal activity against Candida albicans ATCC 90028 at 25 ug/disc after 24 hrs by disc diffusion assay; type: functional; settings: ATCC 90028, 24 h, read-out: IZ; outline: as §1
# Candida parapsilosis [4] = assay: Antifungal activity against Candida parapsilosis ATCC 22019 at 25 ug/disc after 24 hrs by disc diffusion assay; type: functional; settings: Lodderomyces parapsilosis, ATCC 22019, 24 h; read-out: IZ; outline: as §1
# [5] = system: Staphylococcus epidermidis; assay: Antibacterial activity against Staphylococcus epidermidis ATCC 12228 at 400 ug/disc after 18 hrs by disc diffusion assay; type: functional; settings: ATCC 12228, 18 h, read-out: IZ
# Outline: (§2)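 Disc diffusion on Mueller–Hinton II agar per CLSI guidelines. Compound in ethanol applied to 9 mm filter paper discs at 400 µg per disc, then dried and placed on the agar surface. Growth inhibition zone diameter read after 18 h at 35 °C.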
# [6] = system: Staphylococcus epidermidis; assay: Antibacterial activity against Staphylococcus epidermidis ATCC 12228 after 18 hrs by serial agar dilution method; type: functional; settings: ATCC 12228, 18 h
# Outline: (§3)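 MIC by twofold serial agar dilution in Mueller–Hinton II agar per CLSI, run only for compounds that gave an inhibition zone in disc assay. Compounds dissolved in DMSO, tested at 3.125–400 µg/ml in agar. Final inoculum 10^4 CFU/ml. […] DMSO control included.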
# Bacillus subtilis [7] = assay: Antibacterial activity against Bacillus subtilis ATCC 6633 at 400 ug/disc after 18 hrs by disc diffusion assay; type: functional; settings: ATCC 6633, 18 h, read-out: IZ; outline: as §2
# Bacillus subtilis [8] = assay: Antibacterial activity against Bacillus subtilis ATCC 6633 after 18 hrs by serial agar dilution method; type: functional; settings: ATCC 6633, 18 h; outline: as §3
# Bacillus cereus [9] = assay: Antibacterial activity against Bacillus cereus ATCC 11778 at 400 ug/disc after 18 hrs by disc diffusion assay; type: functional; settings: ATCC 11778, 18 h, read-out: IZ; outline: as §2
# Bacillus cereus [10] = assay: Antibacterial activity against Bacillus cereus ATCC 11778 after 18 hrs by serial agar dilution method; type: functional; settings: ATCC 11778, 18 h; outline: as §3
# Enterococcus hirae [11] = assay: Antibacterial activity against Enterococcus hirae ATCC 10541 at 400 ug/disc after 18 hrs by disc diffusion assay; type: functional; settings: ATCC 10541, 18 h, read-out: IZ; outline: as §2
# Enterococcus hirae [12] = assay: Antibacterial activity against Enterococcus hirae ATCC 10541 after 18 hrs by serial agar dilution method; type: functional; settings: ATCC 10541, 18 h
# Outline: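 Twofold serial agar dilution MIC in Mueller–Hinton II agar (CLSI), run only for compounds that gave an inhibition zone in disc assay. DMSO solutions tested at 3.125–400 µg/ml in agar. Final inoculum 10^5 CFU/ml. Read after 18 h at 35 °C. DMSO control included.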
# Micrococcus luteus [13] = assay: Antibacterial activity against Micrococcus luteus ATCC 9341 at 400 ug/disc after 18 hrs by disc diffusion assay; type: functional; settings: ATCC 9341, 18 h, read-out: IZ; outline: as §2
# Micrococcus luteus [14] = assay: Antibacterial activity against Micrococcus luteus ATCC 9341 after 18 hrs by serial agar dilution method; type: functional; settings: ATCC 9341, 18 h; outline: as §3
# Micrococcus luteus [15] = assay: Antibacterial activity against Micrococcus luteus ATCC 10240 at 400 ug/disc after 18 hrs by disc diffusion assay; type: functional; settings: ATCC 10240, 18 h, read-out: IZ; outline: as §2
# Micrococcus luteus [16] = assay: Antibacterial activity against Micrococcus luteus ATCC 10240 after 18 hrs by serial agar dilution method; type: functional; settings: ATCC 10240, 18 h; outline: as §3
# Escherichia coli [17] = assay: Antibacterial activity against Escherichia coli ATCC 10538 at 400 ug/disc after 18 hrs by disc diffusion assay; type: functional, organism-based; outline: as §2
# Escherichia coli [18] = assay: Antibacterial activity against Escherichia coli ATCC 25922 at 400 ug/disc after 18 hrs by disc diffusion assay; type: functional, organism-based; outline: as §2
# Proteus vulgaris = assay: Antibacterial activity against Proteus vulgaris NCTC 4635 at 400 ug/disc after 18 hrs by disc diffusion assay; type: functional, organism-based; outline: as §2
# Pseudomonas aeruginosa [19] = assay: Antibacterial activity against Pseudomonas aeruginosa ATCC 15442 at 400 ug/disc after 18 hrs by disc diffusion assay; type: functional, organism-based; outline: as §2
# Pseudomonas aeruginosa [20] = assay: Antibacterial activity against Pseudomonas aeruginosa NCTC 6749 at 400 ug/disc after 18 hrs by disc diffusion assay; type: functional, organism-based; outline: as §2
# Pseudomonas aeruginosa [21] = assay: Antibacterial activity against Pseudomonas aeruginosa ATCC 27853 at 400 ug/disc after 18 hrs by disc diffusion assay; type: functional, organism-based; outline: as §2
# [22] = system: Bordetella bronchiseptica; assay: Antibacterial activity against Bordetella bronchiseptica ATCC 4617 at 400 ug/disc after 18 hrs by disc diffusion assay; type: functional, organism-based; outline: as §2
# Candida albicans [23] = assay: Antifungal activity against Candida albicans ATCC 10231 at 400 ug/disc after 24 hrs by disc diffusion assay; type: functional; settings: ATCC 10231, 24 h, read-out: IZ
# Outline: (§4)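 Disc diffusion on RPMI agar with 2% glucose per CLSI guidelines. Discs 9 mm filter paper, loaded from ethanol solution with 400 µg compound, dried before placing on the agar. Inhibition zone diameter read after incubation at 35 °C. Fluconazole control at 25 µg per disc.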
# Candida albicans [24] = assay: Antifungal activity against Candida albicans ATCC 10231 after 24 hrs by serial agar dilution method; type: functional; settings: ATCC 10231, 24 h
# Outline: (§5)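 Yeast MIC by twofold serial agar dilution on RPMI agar with 2% glucose (CLSI), run only for compounds that gave an inhibition zone in disc assay. Compounds in DMSO, 3.125–400 µg/ml in agar. Final inoculum 10^4 CFU/ml. […] Fluconazole and DMSO controls included.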
# Candida albicans [25] = assay: Antifungal activity against Candida albicans ATCC 90028 at 400 ug/disc after 24 hrs by disc diffusion assay; type: functional; settings: ATCC 90028, 24 h, read-out: IZ; outline: as §4
# Candida albicans [26] = assay: Antifungal activity against Candida albicans ATCC 90028 after 24 hrs by serial agar dilution method; type: functional; settings: ATCC 90028, 24 h; outline: as §5
# Escherichia coli [27] = assay: Antibacterial activity against Escherichia coli NCTC 8196 at 400 ug/disc after 18 hrs by disc diffusion assay; type: functional, organism-based; outline: as §2
# Staphylococcus aureus [28] = assay: Antibacterial activity against Staphylococcus aureus NCTC 4163 at 400 ug/disc after 18 hrs by disc diffusion assay; type: functional; settings: NCTC 4163, 18 h, read-out: IZ; outline: as §2
# Staphylococcus aureus [29] = assay: Antibacterial activity against Staphylococcus aureus NCTC 4163 after 18 hrs by serial agar dilution method; type: functional; settings: NCTC 4163, 18 h; outline: as §3
# Staphylococcus aureus [30] = assay: Antibacterial activity against Staphylococcus aureus ATCC 25923 at 400 ug/disc after 18 hrs by disc diffusion assay; type: functional; settings: ATCC 25923, 18 h, read-out: IZ; outline: as §2
# Staphylococcus aureus [31] = assay: Antibacterial activity against Staphylococcus aureus ATCC 25923 after 18 hrs by serial agar dilution method; type: functional; settings: ATCC 25923, 18 h; outline: as §3
# Staphylococcus aureus [32] = assay: Antibacterial activity against Staphylococcus aureus ATCC 6538 at 400 ug/disc after 18 hrs by disc diffusion assay; type: functional; settings: ATCC 6538, 18 h, read-out: IZ; outline: as §2
# Staphylococcus aureus [33] = assay: Antibacterial activity against Staphylococcus aureus ATCC 6538 after 18 hrs by serial agar dilution method; type: functional; settings: ATCC 6538, 18 h; outline: as §3
# Staphylococcus aureus [34] = assay: Antibacterial activity against Staphylococcus aureus ATCC 29213 at 400 ug/disc after 18 hrs by disc diffusion assay; type: functional; settings: ATCC 29213, 18 h, read-out: IZ; outline: as §2
# Staphylococcus aureus [35] = assay: Antibacterial activity against Staphylococcus aureus ATCC 29213 after 18 hrs by serial agar dilution method; type: functional; settings: ATCC 29213, 18 h; outline: as §3
# Candida parapsilosis [36] = assay: Antifungal activity against Candida parapsilosis ATCC 22019 at 400 ug/disc after 24 hrs by disc diffusion assay; type: functional; settings: Lodderomyces parapsilosis, ATCC 22019, 24 h; read-out: IZ; outline: as §4
compound,measurement,setting,value
OC(Cn1cncn1)(Cn1cncn1)c1ccc(F)cc1F [FLUCONAZOLE],zone of inhibition at 25 µg/disc,Candida albicans [1],22 mm
same,MIC,Candida parapsilosis [2],2 µg/mL
same,zone of inhibition at 25 µg/disc,Candida albicans [3],32 mm
same,zone of inhibition at 25 µg/disc,Candida parapsilosis [4],22 mm
CC[C@@]1([C@@H]2O[C@@H]([C@H]3O[C@@](O)(CO)[C@H](C)C[C@@H]3C)C[C@@H]2C)CC[C@H]([C@]2(C)CC[C@]3(C[C@H](O)[C@@H](C)[C@@H]([C@@H](C)[C@@H](OC)[C@H](C)C(=O)OCCN4CCOCC4)O3)O2)O1,zone of inhibition at 400 µg/disc,[5],24 mm
same,MIC,[6],12.5 µg/mL
same,zone of inhibition at 400 µg/disc,Bacillus subtilis [7],27 mm
same,MIC,Bacillus subtilis [8],6.25 µg/mL
same,zone of inhibition at 400 µg/disc,Bacillus cereus [9],25 mm
same,MIC,Bacillus cereus [10],6.25 µg/mL
same,zone of inhibition at 400 µg/disc,Enterococcus hirae [11],13 mm
same,MIC,Enterococcus hirae [12],50 µg/mL
same,zone of inhibition at 400 µg/disc,Micrococcus luteus [13],22 mm
same,MIC,Micrococcus luteus [14],25 µg/mL
same,zone of inhibition at 400 µg/disc,Micrococcus luteus [15],18 mm
same,MIC,Micrococcus luteus [16],12.5 µg/mL
same,Activity,Escherichia coli [17],inactive
same,Activity,Escherichia coli [18],inactive
same,Activity,Proteus vulgaris,inactive
same,Activity,Pseudomonas aeruginosa [19],inactive
same,Activity,Pseudomonas aeruginosa [20],inactive
same,Activity,Pseudomonas aeruginosa [21],inactive
same,Activity,[22],inactive
same,zone of inhibition at 400 µg/disc,Candida albicans [23],18 mm
same,MIC,Candida albicans [24],200 µg/mL
same,zone of inhibition at 400 µg/disc,Candida albicans [25],17 mm
same,MIC,Candida albicans [26],200 µg/mL
same,Activity,Escherichia coli [27],inactive
same,zone of inhibition at 400 µg/disc,Staphylococcus aureus [28],23 mm
same,MIC,Staphylococcus aureus [29],12.5 µg/mL
same,zone of inhibition at 400 µg/disc,Staphylococcus aureus [30],20 mm
same,MIC,Staphylococcus aureus [31],6.25 µg/mL
same,zone of inhibition at 400 µg/disc,Staphylococcus aureus [32],23 mm
same,MIC,Staphylococcus aureus [33],12.5 µg/mL
same,zone of inhibition at 400 µg/disc,Staphylococcus aureus [34],25 mm
same,MIC,Staphylococcus aureus [35],6.25 µg/mL
same,zone of inhibition at 400 µg/disc,Candida parapsilosis [36],14 mm
same,MIC,Candida parapsilosis [2],400 µg/mL
